The values that follow come from ChEMBL document CHEMBL3763085, “Optimization of tetrahydronaphthalene inhibitors of Raf with selectivity over hERG” (Bioorg Med Chem Lett, 2016).

Format in all cases: ADME, organism-based
Series [1] is described as follows: Plasma clearance in Sprague-Dawley rat at 1 mg/kg, iv. In a few lines: (§1)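 Male SD rats received 1 mg/kg intravenously. The vehicle was 10% 2-hydroxypropyl-beta-cyclodextrin or ethanol/PEG400/N,N-dimethylacetamide/water 1:4:1:4 (by volume), depending on compound. Plasma clearance (L/h/kg) and steady-state volume of distribution (L/kg) were derived.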
A short description of series [2]: Oral bioavailability in Sprague-Dawley rat at 10 mg/kg. The settings on record: in vivo. In a few lines: (§2)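 Male SD rats were dosed orally at 10 mg/kg in 10% 2-hydroxypropyl-beta-cyclodextrin.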
Series [3] in a line: AUC in Sprague-Dawley rat at 10 mg/kg, po. The settings on record: in vivo. In a few lines: as §2
A short description of series [4]: Volume of distribution at steady state in Sprague-Dawley rat at 1 mg/kg, iv. The settings on record: in vivo, read-out: Vdss. In a few lines:
as §1

As usually defined, the clearance is the volume of plasma or blood freed of the substance per unit of time. One may read the bioavailability as the share of a dose that reaches the circulation, judged against a reference dose that is usually intravenous. The low end stands for little systemic uptake, the high end for much systemic uptake. As usually defined, the AUC is concentration integrated over time. `CN(C)Cc1cc(C(=O)N[C@@H]2CCc3ccc(Oc4ccnc5c4CCC(=O)N5)cc3C2)cc(C(F)(F)F)c1.Cl.Cl` had a clearance in series [1] of 3.83 mL/min/kg. In series [2], this compound gave a bioavailability of 100%. This compound showed an AUC in series [3] of 98.6 µM·h. In series [4], the Vd came out at 0.75 L/kg.
In the same order, the values of `Cl.Cn1cc(-c2cc(C(=O)N[C@@H]3CCc4ccc(Oc5ccnc6c5CCC(=O)N6)cc4C3)cc(C(F)(F)F)c2)cn1` are 1.33 mL/min/kg, 54%, 126 µM·h and 0.41 L/kg.
